One may read the Ki as the equilibrium dissociation constant of an inhibitor or competing ligand from its target. The Kd is the equilibrium constant for the complex coming apart.

These results are taken from ChEMBL document CHEMBL4049434, “Radiolabeled Dibenzodiazepinone-Type Antagonists Give Evidence of Dualsteric Binding at the M2 Muscarinic Acetylcholine Receptor” (J Med Chem, 2017).

The structures appear in SMILES notation. The source made the active and inactive calls. The rule behind the calls is not given here.

In assay [1] the target is T1, Muscarinic acetylcholine receptor M2 (Homo sapiens, UniProt P08172).
T1 sequence (P08172 whole entry): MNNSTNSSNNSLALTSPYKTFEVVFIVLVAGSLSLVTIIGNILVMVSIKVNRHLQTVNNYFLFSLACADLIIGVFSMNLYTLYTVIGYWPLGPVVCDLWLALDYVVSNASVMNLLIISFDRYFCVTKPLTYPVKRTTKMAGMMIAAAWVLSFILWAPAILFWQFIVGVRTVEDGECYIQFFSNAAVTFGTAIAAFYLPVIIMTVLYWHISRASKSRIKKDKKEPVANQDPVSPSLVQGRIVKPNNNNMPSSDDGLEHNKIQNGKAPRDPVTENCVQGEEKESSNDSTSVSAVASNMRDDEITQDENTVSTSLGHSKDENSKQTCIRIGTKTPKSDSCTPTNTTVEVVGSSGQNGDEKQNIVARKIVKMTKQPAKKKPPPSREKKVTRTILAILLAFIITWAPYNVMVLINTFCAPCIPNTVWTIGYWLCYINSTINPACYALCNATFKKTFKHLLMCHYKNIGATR
Nature of the assay: Displacement of [3H]UNSW-MK259 from human muscarinic acetylcholine receptor M2 expressed in CHOK9 cells after 3 hrs by liquid scintillation counting assay. It is filed as cell-based. A general note: In a radioligand displacement assay an active substance lowers the binding of a labelled ligand.

For assay [2], the target named is T1, Muscarinic acetylcholine receptor M2. Briefly: Displacement of [3H]UR-AP060 from human muscarinic acetylcholine receptor M2 expressed in CHOK9 cell homogenate after 3 hrs by liquid scintillation counting assay.
For assay [3] the target is unchanged. Nature of the assay: Displacement of [3H]NMS from human muscarinic acetylcholine receptor M2. In outline:
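Competition binding at intact adherent CHO-K9 cells stably expressing human M2R. Cells were incubated with [3H]NMS 0.2 nM (final) and competitor for 3 h at 23 ± 1 °C in Leibovitz L-15 medium with 1% BSA. […] Curves were fitted by four-parameter logistic fits. Replicates: 3 to 9 independent experiments, each in triplicate.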

Assay [4] addresses T2, Muscarinic acetylcholine receptor M2 (Homo sapiens) (UniProt P08172).
T2 sequence (whole entry): T1 sequence (P08172 whole entry)
Nature of the assay: (§1) Displacement of [3H]NMS from human muscarinic acetylcholine receptor M2 expressed in CHOK9 cells after 3 hrs by liquid scintillation counting assay. It is filed as cell-based.

Assay [5] deals with T1, Muscarinic acetylcholine receptor M2. The description is as §1. It is filed as cell-based. Particulars: read-out: Ki.
The target is the same in assay [6]. Nature of the assay: Binding affinity to human muscarinic acetylcholine receptor M2 expressed in live adherent CHOK9 cells after 2 hrs by liquid scintillation counting assay. It is filed as cell-based. In outline:
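Live adherent CHO-hM2 cells in L15 medium with 1% BSA, 23 ± 1 °C, 2 h incubation. Competition at 2 nM radioligand; additional 4, 8, 15 and 30 nM in W84 experiments. […] Saturation data fitted one-site; competition by four-parameter logistic fits; at least three experiments in triplicate.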

The target is the same in assay [7]. Nature of the assay: Ratio of binding affinity to human muscarinic acetylcholine receptor M2 expressed in CHOK9 cells assessed as dissociation rate constant to binding affinity to human muscarinic acetylcholine receptor M2 expressed in CHOK9 cells assessed as association rate constant. Type of assay: cell-based.
The target is the same in assay [8]. Briefly: Binding affinity to human muscarinic acetylcholine receptor M2 expressed in live adherent CHOK9 cells assessed as saturation binding after 2 hrs by liquid scintillation counting assay.

For `O=C1CCCN1CC#CCN1CCCC1` [OXOTREMORINE], the values for the Ki in assay [1], in assay [2] and in assay [3] were 148 nM, 10000 nM and 251 to 10000 nM, respectively.

Consider `O=C1Nc2ccccc2N(C(=O)CN2CCN(CC(=O)N3c4ccccc4NC(=O)c4ccccc43)CC2)c2ccccc21`, for which the inhibition entry in assay [4] is “Active”.

Take `[3H]CC([3H])C(=O)NCCNC(=O)CCc1cn(CCCCC2CCN(CC(=O)N3c4ccccc4NC(=O)c4ccccc43)CC2)cn1` (stereo not drawn): the Ki in assay [5] turned out to be 0.76 nM. In addition, the figures for the Kd in assay [6], in assay [7] and in assay [8] were 0.87 nM, 0.7 nM and 0.87 nM, respectively.
